Peptide text beside a SMILES is read from it. * marks the point of attachment. Cbz = O=C(OCc1ccccc1)*
Assays:
[1] = test system: SLUG degradation in AEC2s; test: SLUG degradation in AEC2s with cycloheximide plus 3MA or MG132; format: cell-based, mouse; conditions: CHX 10 μg/mL with 3 MA 5 mmol/L or MG132 10 μmol/L
mBLM-challenged mice = test: MX69; format: in vivo, mouse; conditions: n = 5
In short: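 Mice under avertin anaesthesia (400 mg/kg i.p.) received intratracheal bleomycin, 1 U/kg in LPS-free PBS, six times at 14-day intervals. The MDM2 inhibitor was given at 100 mg/kg/day i.p. for 3 days after every challenge and for 3 days before sacrifice. Read-outs: Slug immunoblot in sorted AEC2s (GAPDH loading control), right-lung hydroxyproline, Masson staining, and AEC2 colony-forming efficiency.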

AEC2s = format: cell-based, mouse; conditions: 3D Matrigel co-culture with MLg2908 cells, Day 14, n = 3
In short: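 Mouse AEC2s were sorted as DAPI-negative, lineage-negative, EpCAM-positive cells from lineage-depleted lung cells. 5 × 10^3 cells were embedded in Matrigel/DMEM (1:1) with 2 × 10^5 MLg2908 cells in Transwell inserts. Lower-chamber DMEM contained ITS, 10% FBS and antibiotics, changed daily. On Day 14, colonies above a size cutoff were counted by microscopy. CFE = colonies / input AEC2s.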

[2] = target: TRIB3 (immobilized on CM5 sensor chips) (UniProt Q96RU7); test: SPR
Sequence of UniProt Q96RU7 (Q96RU7 whole entry): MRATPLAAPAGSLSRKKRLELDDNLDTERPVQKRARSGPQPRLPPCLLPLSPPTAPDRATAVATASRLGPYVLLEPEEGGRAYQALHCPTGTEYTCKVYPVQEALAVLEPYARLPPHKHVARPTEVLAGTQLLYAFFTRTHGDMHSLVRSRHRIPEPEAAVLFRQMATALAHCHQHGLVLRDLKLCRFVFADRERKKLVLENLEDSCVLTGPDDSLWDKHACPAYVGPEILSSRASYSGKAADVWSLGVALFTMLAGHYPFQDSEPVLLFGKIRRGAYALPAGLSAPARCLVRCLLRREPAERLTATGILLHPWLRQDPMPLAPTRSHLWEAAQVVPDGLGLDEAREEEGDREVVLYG

CC(C)C[C@@H](C=O)NC(=O)[C@H](CC(C)C)NC(=O)[C@H](CC(C)C)NC(=O)OCc1ccccc1 [MG132] (Cbz-Leu-Leu-Leu-aldehyde)
SLUG degradation [1]: suppressed

Cc1ccc(NS(=O)(=O)c2ccc3c(c2)C2C=CCC2C(c2ccc(C(=O)O)cc2)N3)cc1C (stereo not shown) [MX69]
level of Slug in AEC2s (mBLM-challenged mice; AEC2s isolated from fibrotic mice but not control mice, immunoblot): increased
protein level of MDM2 in AEC2s (mBLM-challenged mice; AEC2s isolated from fibrotic mice, immunoblot): decreased
capacity of AEC2s mediated LAR (colony-forming efficiency) (mBLM-challenged mice; AEC2s sorted from MX69 treated mBLM mice): further declined

C[S+]([O-])c1ccc(-c2nc(-c3ccncc3)c(-c3ccc(F)cc3)[nH]2)cc1 (stereo not shown) [SB203580]
CFE of AEC2s (AEC2s): decreased

Oc1c2ccccc2c2c3c(cccc13)N=N2 [SP600125]
CFE of AEC2s (AEC2s): decreased

MR2 (from UniProt Q00987 460-470) (peptide)
Kd [2]: 46 nM

— PMC10150180 (Acta Pharmaceutica Sinica. B, 2023)
